According to ChEMBL document CHEMBL3774376, “Synthesis, and anticonvulsant activity of new amides derived from 3-methyl- or 3-ethyl-3-methyl-2,5-dioxo-pyrrolidin-1-yl-acetic acids” (Bioorg Med Chem, 2016):
The source made the active and inactive calls. The rule behind the calls is not given here.

Key:
Mus musculus [1] = assay: Neurotoxicity in CD1 albino mouse assessed as acute motor impairment at 100 to 300 mg/kg, ip after 0.5 hrs by rotarod test; type: toxicity, organism-based; details: in vivo
In short: (§1)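 Male CD-1 mice given 30, 100 or 300 mg/kg ip in 0.5% methylcellulose, tested at 0.5 and 4 h. Motor impairment was scored as failure to keep balance for at least 1 min on a rod rotating at 10 rpm. Minimum dose causing impairment reported.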

Mus musculus [2] = assay: Neurotoxicity in CD1 albino mouse assessed as acute motor impairment at 300 mg/kg, ip after 4 hrs by rotarod test; type: toxicity, organism-based; details: in vivo; in short: as §1
Mus musculus [3] = assay: Anticonvulsant activity in ip dosed CD1 albino mouse assessed as time to peak effect; type: functional
In short: (§2)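 Quantitation in male CD-1 mice dosed ip at the previously estimated time of peak effect. Seizures were induced by MES or by sc pentylenetetrazole 85 mg/kg; rotarod at 10 rpm assessed motor impairment. Groups of six, at least three doses giving 10-90% effect.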

[4] = Neurotoxicity in ip dosed CD1 albino mouse assessed as acute motor impairment by rotarod test; type: toxicity, organism-based; details: in vivo; in short: as §2
Mus musculus [5] = species: Mus musculus; assay: Protection index, ratio of TD50 for CD1 albino mouse to ED50 for protection against maximal electroshock-induced seizures in CD1 albino mouse; in short: as §2
Mus musculus [6] = assay: Anticonvulsant activity in ip dosed CD1 albino mouse assessed as protection against 32 mA-current- for 3 secs induced seizure by 6Hz psychomotor seizure test; type: functional
In short: (§3)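 6-Hz corneal stimulation at 32 mA (6 Hz, 3 s) in male CD-1 mice dosed ip. Groups of six received several doses until at least three points fell between 10 and 90% protection. […] PI = TD50/ED50 (rotarod).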

Mus musculus [7] = species: Mus musculus; assay: Protection index, ratio of TD50 for CD1 albino mouse to ED50 for protection against 32 mA-current- for 3 secs induced seizure in CD1 albino mouse by 6Hz psychomotor seizure test; in short: as §3
Mus musculus [8] = assay: Antinociceptive activity in CD1 albino mouse assessed as reduction of formalin-induced licking response in neurogenic phase at 70.08 mg/kg, ip preincubated for 30 mins measured after 5 mins; type: functional; parameters: scale not given: the % may be the effect or the level left
Mus musculus [9] = assay: Antinociceptive activity in CD1 albino mouse assessed as reduction of formalin-induced licking response in inflammatory phase at 70.08 mg/kg, ip preincubated for 30 mins measured after 15 to 20 mins; type: functional; parameters: scale not given: the % may be the effect or the level left
Mus musculus [10] = assay: Antinociceptive activity in CD1 albino mouse assessed as reduction of formalin-induced licking response in inflammatory phase at 70.08 mg/kg, ip preincubated for 30 mins measured after 25 to 30 mins; type: functional; parameters: scale not given: the % may be the effect or the level left
Mus musculus [11] = assay: Local anesthetic activity in CD1 albino mouse assessed prolongation of time reaction at 2 % concentration after 20 secs by tail immersion test relative to vehicle control; type: functional
In short: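 Compound at 1 or 2% in 0.5% methylcellulose, injected sc (0.2 ml) about 1 cm from the tail root of male CD-1 mice. After 15 min, the distal 3 cm of the tail was immersed in 50 ± 0.5 °C water and withdrawal time measured, cut off at 20 s. n=8; mean ± SEM; % prolongation relative to vehicle.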

Rattus norvegicus = species: Rattus norvegicus; assay: Displacement of [3H]BTX from voltage-sensitive Na+ channel site 2 in rat cerebral cortex synaptoneurosomes at 100 uM after 60 mins by liquid scintillation spectroscopic analysis; type: tissue-based
In short: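 Cerebral cortex synaptoneurosomes from rat, tested at 100 µM for inhibition of specific [3H]BTX binding to the voltage-sensitive Na+ channel site 2. Reported as % inhibition of control specific binding; run commercially.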

Mus musculus [12] = assay: Anticonvulsant activity in ip dosed CD1 albino mouse assessed as time to peak effect by 6Hz psychomotor seizure test; type: functional; in short: as §3
Mus musculus [13] = assay: Anticonvulsant activity in ip dosed CD1 albino mouse assessed as protection against maximal electroshock-induced seizures; type: functional
Mus musculus [14] = assay: Anticonvulsant activity in CD1 albino mouse assessed as protection against maximal electroshock-induced seizures at 100 to 300 mg/kg, ip after 0.5 hrs; type: functional; details: read-out: MED
Mus musculus [15] = assay: Anticonvulsant activity in CD1 albino mouse assessed as protection against maximal electroshock-induced seizures at 100 to 300 mg/kg, ip after 4 hrs; type: functional; details: read-out: MED
Mus musculus [16] = assay: Anticonvulsant activity in CD1 albino mouse assessed as protection against subcutaneous pentylenetetrazole-induced seizures at 300 mg/kg, ip after 0.5 hrs; type: functional, organism-based
In short: (§4)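 Male CD-1 mice (16-26 g), compounds ip in 0.5% methylcellulose/water at 30, 100 or 300 mg/kg, 3-4 per group. At 0.5 or 4 h, pentylenetetrazole 85 mg/kg was injected sc. Protection was absence of clonic convulsions (at least 5 s) over a 30 min observation. Minimum active dose recorded.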

Mus musculus [17] = assay: Anticonvulsant activity in CD1 albino mouse assessed as protection against subcutaneous pentylenetetrazole-induced seizures at 300 mg/kg, ip after 4 hrs; type: functional, organism-based; in short: as §4
Mus musculus [18] = assay: Neurotoxicity in CD1 albino mouse assessed as acute motor impairment at 300 mg/kg, ip measured after 0.5 hrs by rotarod test; type: toxicity, organism-based; details: in vivo; in short: as §1
Mus musculus [19] = assay: Anticonvulsant activity in CD1 mouse assessed as protection against 32 mA-current- for 3 secs induced seizure at 100 mg/kg, ip after 0.5 hrs by 6Hz psychomotor seizure test; type: functional
In short: (§5)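 Male CD-1 mice given 100 mg/kg ip in 0.5% methylcellulose, four per time point. Corneal stimulation at 32 mA, 0.2 ms monopolar rectangular pulses at 6 Hz for 3 s, from a constant-current device. A mouse was protected if it resumed normal exploratory behavior within 10 s. Reported as number protected over number tested.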

Mus musculus [20] = assay: Antinociceptive activity in CD1 albino mouse assessed as reduction of formalin-induced licking response in neurogenic phase at 87.36 mg/kg, ip preincubated for 1 hr measured after 5 mins; type: functional, organism-based
Mus musculus [21] = assay: Antinociceptive activity in CD1 albino mouse assessed as reduction of formalin-induced licking response in inflammatory phase at 87.36 mg/kg, ip preincubated for 1 hr measured after 15 to 20 mins; type: functional; parameters: scale not given: the % may be the effect or the level left
Mus musculus [22] = assay: Antinociceptive activity in CD1 albino mouse assessed as reduction of formalin-induced licking response in inflammatory phase at 87.36 mg/kg, ip preincubated for 1 hr measured after 25 to 30 mins; type: functional; parameters: scale not given: the % may be the effect or the level left
Mus musculus [23] = assay: Anticonvulsant activity in CD1 mouse assessed as protection against 32 mA-current- for 3 secs induced seizure at 100 mg/kg, ip after 1 hrs by 6Hz psychomotor seizure test; type: functional; in short: as §5

Structure (SMILES)	Activity (Mus musculus [2])	Time (Mus musculus [3]) [h]	TD50 [4] [mg/kg]	Ratio TD50/ED50 (Mus musculus [5])	Activity (Mus musculus [11]) [%]	inhibition (Rattus norvegicus) [%]	ED50 (Mus musculus [13]) [mg/kg]	minimal effective dose (Mus musculus [14]) [mg/kg]	minimal effective dose (Mus musculus [15]) [mg/kg]	Activity (Mus musculus [16])	Activity (Mus musculus [17])	other results
CCC1(C)CC(=O)N(CC(=O)N2CCN(c3cccc(C(F)(F)F)c3)CC2)C1=O (stereo not given)	Non-toxic	0.5	285	4.06	46	63.5	70.1	100	100	inactive	inactive	MTC (Mus musculus [1]): 300 mg/kg; ED50 (Mus musculus [6]): 90.3 mg/kg; Ratio TD50/ED50 (Mus musculus [7]): 3.15; Activity (Mus musculus [8]): 40%; Activity (Mus musculus [9]): 100%; Activity (Mus musculus [10]): 99%; Time (Mus musculus [12]): 0.5 h
CC1CC(=O)N(CC(=O)N2CCN(c3ccc(F)cc3)CC2)C1=O (stereo not given)	Non-toxic	1	> 300	>3.43	12	36.6	87.4	300	100	inactive	inactive	Activity (Mus musculus [18]): Non-toxic; Activity (Mus musculus [19]): 75%; Activity (Mus musculus [20]): inactive; Activity (Mus musculus [21]): 95%; Activity (Mus musculus [22]): 98%; Activity (Mus musculus [23]): 75%
